Data: ChEMBL document CHEMBL3217426, “Synthesis and in vitro biological evaluation of pyrazole group-containing analogues for PDE10A” (Medchemcomm, 2013)
pIC50: −log10 of the molar value.

Assays:
[1] = target: cAMP and cAMP-inhibited cGMP 3',5'-cyclic phosphodiesterase 10A (Homo sapiens, UniProt Q9Y233); test: Inhibition of human recombinant PDE10A catalytic domain assessed reduction in [3H]cAMP hydrolysis preincubated with enzyme for 5 mins prior to substrate addition measured after 20 mins by scintillation proximity assay
cAMP and cAMP-inhibited cGMP 3',5'-cyclic phosphodiesterase 10A, sequence (Q9Y233 whole entry, the tested form may be a part): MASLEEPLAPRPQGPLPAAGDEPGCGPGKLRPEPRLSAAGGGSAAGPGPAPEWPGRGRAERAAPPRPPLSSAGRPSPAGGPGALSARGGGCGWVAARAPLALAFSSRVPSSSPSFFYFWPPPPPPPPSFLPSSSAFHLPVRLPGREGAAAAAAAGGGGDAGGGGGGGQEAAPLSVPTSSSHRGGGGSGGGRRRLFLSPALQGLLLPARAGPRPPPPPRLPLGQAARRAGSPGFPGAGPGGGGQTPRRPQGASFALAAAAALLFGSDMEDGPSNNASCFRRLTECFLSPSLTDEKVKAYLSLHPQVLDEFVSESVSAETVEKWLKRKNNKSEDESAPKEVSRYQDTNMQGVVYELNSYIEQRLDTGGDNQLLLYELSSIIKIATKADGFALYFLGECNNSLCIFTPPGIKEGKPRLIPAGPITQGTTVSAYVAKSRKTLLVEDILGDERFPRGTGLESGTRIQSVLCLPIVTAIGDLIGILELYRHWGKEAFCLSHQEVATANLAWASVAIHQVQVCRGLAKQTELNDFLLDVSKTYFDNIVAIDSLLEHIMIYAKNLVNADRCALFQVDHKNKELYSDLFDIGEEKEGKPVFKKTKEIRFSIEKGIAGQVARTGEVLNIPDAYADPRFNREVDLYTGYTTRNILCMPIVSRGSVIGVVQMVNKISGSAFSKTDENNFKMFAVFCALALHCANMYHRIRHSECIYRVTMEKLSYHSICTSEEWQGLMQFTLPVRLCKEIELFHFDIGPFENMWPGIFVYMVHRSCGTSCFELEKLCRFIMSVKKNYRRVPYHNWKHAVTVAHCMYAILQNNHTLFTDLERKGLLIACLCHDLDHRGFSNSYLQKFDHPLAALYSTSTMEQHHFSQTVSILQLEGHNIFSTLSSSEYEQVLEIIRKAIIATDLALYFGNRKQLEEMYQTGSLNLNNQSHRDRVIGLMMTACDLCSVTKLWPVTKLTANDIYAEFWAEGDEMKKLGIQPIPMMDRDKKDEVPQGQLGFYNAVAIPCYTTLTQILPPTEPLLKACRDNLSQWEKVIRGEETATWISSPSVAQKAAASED
Method in brief: (§1)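 [3H]cAMP (40 nCi/mL, 1/3 Km) was added, then 20 min on ice (~30% turnover). Stopped with yttrium silicate SPA beads, settled 1.5 h at room temperature, CPM counted. IC50 from one-site competitive nonlinear fit, at least two independent runs.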

[2] = target: 3',5'-cyclic-AMP phosphodiesterase 4A (Homo sapiens, UniProt P27815); test: Inhibition of human recombinant PDE4A assessed reduction in [3H]cAMP hydrolysis preincubated with enzyme for 5 mins prior to substrate addition measured after 20 mins by scintillation proximity assay; method in brief: as §1
3',5'-cyclic-AMP phosphodiesterase 4A, sequence (P27815 whole entry): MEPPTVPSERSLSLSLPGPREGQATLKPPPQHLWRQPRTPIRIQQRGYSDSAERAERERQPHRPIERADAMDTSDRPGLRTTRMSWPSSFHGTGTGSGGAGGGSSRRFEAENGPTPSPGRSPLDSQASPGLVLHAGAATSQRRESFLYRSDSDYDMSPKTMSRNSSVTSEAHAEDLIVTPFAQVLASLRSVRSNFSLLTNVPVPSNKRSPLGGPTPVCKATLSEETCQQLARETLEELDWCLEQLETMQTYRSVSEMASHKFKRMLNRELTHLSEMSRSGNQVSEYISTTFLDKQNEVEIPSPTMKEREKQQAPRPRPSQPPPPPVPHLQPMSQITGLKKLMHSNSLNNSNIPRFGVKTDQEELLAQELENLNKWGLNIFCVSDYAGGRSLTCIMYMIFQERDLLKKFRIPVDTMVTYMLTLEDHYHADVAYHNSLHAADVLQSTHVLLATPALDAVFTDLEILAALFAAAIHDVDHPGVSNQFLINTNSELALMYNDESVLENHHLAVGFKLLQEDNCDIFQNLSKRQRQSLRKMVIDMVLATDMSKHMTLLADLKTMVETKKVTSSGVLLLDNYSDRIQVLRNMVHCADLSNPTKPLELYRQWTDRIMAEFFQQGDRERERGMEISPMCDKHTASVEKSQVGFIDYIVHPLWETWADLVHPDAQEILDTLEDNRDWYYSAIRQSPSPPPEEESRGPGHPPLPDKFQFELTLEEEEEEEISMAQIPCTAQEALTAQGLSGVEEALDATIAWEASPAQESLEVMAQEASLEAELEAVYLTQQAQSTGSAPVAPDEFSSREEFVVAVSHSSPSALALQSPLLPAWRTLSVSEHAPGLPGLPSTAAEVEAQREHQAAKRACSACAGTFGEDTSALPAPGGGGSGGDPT

[3] = target: 3',5'-cyclic-AMP phosphodiesterase 4B (Homo sapiens, UniProt Q07343); test: Inhibition of human recombinant PDE4B assessed reduction in [3H]cAMP hydrolysis preincubated with enzyme for 5 mins prior to substrate addition measured after 20 mins by scintillation proximity assay; method in brief: as §1
3',5'-cyclic-AMP phosphodiesterase 4B, sequence (Q07343 whole entry): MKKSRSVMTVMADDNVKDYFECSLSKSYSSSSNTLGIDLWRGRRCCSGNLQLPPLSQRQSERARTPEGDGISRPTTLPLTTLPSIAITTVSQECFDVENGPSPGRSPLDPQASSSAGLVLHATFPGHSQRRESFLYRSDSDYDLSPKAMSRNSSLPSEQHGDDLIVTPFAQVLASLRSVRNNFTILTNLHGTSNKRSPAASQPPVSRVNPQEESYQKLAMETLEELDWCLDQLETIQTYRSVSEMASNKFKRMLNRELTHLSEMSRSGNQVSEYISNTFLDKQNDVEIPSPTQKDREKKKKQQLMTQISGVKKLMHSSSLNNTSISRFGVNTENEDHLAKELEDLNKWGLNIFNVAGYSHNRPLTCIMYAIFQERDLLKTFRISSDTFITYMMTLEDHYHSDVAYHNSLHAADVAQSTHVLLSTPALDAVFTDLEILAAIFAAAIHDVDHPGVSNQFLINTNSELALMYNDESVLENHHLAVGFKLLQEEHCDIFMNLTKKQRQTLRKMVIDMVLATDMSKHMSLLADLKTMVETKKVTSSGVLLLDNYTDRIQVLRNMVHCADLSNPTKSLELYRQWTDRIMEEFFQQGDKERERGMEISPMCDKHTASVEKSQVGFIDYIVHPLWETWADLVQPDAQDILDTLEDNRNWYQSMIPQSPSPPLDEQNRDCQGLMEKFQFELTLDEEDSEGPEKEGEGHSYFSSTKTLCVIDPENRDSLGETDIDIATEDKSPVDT

[4] = target: cGMP-inhibited 3',5'-cyclic phosphodiesterase 3B (Homo sapiens, UniProt Q13370); test: Inhibition of human recombinant PDE3B assessed reduction in [3H]cAMP hydrolysis preincubated with enzyme for 5 mins prior to substrate addition measured after 20 mins by scintillation proximity assay; method in brief: as §1
cGMP-inhibited 3',5'-cyclic phosphodiesterase 3B, sequence (Q13370 whole entry): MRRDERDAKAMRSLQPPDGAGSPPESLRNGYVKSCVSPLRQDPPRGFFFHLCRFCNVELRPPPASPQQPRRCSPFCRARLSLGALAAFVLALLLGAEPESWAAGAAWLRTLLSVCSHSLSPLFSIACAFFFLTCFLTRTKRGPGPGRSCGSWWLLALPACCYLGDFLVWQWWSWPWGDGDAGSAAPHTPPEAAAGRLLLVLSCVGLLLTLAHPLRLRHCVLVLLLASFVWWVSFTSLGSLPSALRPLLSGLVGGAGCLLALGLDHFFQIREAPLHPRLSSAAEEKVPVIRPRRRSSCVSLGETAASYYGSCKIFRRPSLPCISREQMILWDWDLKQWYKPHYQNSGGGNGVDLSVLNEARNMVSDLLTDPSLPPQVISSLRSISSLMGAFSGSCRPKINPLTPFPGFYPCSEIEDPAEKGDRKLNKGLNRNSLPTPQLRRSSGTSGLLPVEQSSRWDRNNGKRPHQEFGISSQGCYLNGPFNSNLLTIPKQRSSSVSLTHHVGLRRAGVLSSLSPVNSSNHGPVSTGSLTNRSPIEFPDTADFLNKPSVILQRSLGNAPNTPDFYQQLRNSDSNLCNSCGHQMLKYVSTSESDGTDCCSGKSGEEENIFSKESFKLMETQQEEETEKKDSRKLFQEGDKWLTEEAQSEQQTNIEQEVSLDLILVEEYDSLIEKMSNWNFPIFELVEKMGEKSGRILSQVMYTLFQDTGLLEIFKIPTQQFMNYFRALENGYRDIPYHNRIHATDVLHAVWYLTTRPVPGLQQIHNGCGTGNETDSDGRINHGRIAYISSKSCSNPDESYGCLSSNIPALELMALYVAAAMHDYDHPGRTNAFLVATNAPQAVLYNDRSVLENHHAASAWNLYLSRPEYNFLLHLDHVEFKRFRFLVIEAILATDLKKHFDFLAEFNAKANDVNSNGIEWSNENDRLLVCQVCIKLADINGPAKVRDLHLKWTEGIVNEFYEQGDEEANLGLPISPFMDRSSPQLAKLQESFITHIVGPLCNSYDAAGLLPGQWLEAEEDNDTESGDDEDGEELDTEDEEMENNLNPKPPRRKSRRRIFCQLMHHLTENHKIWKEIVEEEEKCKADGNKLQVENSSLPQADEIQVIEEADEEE

[5] = target: cGMP-inhibited 3',5'-cyclic phosphodiesterase 3A (Homo sapiens, UniProt Q14432); test: Inhibition of human recombinant PDE3A assessed reduction in [3H]cAMP hydrolysis preincubated with enzyme for 5 mins prior to substrate addition measured after 20 mins by scintillation proximity assay; method in brief: as §1
cGMP-inhibited 3',5'-cyclic phosphodiesterase 3A, sequence (Q14432 whole entry): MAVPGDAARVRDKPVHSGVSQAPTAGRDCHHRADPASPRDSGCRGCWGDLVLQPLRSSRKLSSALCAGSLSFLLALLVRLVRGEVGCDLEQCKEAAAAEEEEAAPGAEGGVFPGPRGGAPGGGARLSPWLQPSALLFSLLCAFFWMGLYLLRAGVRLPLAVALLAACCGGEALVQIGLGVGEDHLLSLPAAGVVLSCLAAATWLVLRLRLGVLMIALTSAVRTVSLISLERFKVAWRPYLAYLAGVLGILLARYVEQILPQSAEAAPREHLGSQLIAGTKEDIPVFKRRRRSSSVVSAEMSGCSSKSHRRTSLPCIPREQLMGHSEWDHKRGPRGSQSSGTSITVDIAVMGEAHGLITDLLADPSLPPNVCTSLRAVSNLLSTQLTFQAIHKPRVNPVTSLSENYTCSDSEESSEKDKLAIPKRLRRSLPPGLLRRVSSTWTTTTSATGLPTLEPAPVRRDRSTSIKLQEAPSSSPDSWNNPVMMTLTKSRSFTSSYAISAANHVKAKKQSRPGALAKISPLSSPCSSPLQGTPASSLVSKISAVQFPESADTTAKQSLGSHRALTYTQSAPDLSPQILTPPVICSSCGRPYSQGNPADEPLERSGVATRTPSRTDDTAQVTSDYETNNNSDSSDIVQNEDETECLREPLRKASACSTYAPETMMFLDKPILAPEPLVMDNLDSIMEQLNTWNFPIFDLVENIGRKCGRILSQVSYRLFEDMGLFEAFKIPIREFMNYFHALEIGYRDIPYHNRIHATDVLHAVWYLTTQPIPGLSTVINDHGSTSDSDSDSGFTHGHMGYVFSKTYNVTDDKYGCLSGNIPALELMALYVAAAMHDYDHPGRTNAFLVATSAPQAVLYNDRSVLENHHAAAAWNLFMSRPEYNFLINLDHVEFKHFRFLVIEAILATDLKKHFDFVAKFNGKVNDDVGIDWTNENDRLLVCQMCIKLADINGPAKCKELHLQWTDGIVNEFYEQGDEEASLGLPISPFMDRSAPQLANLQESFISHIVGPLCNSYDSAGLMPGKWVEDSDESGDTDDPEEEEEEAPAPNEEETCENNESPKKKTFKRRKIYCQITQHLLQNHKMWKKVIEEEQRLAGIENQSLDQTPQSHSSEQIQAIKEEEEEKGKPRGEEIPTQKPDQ

SMILES: COc1ccc2ccc(CNc3ccc(-c4nn(C)cc4-c4ccncc4)cc3)nc2c1
- pIC50 [1]: 5.13

SMILES: COc1cccc2nc(COc3ccc(-c4c(-c5ccncc5)cnn4C)cc3)ccc12
- pIC50 [1]: 7.09

SMILES: COc1ccc2nc(COc3ccc(-c4c(-c5ccncc5)cnn4C)cc3)ccc2c1
- pIC50 [2]: 5.25
- pIC50 [3]: 5.15
- pIC50 [4]: 5.52
- pIC50 [1]: 8.75
- pIC50 [5]: 5.82

SMILES: COc1cccc2ccc(CNc3ccc(-c4c(-c5ccncc5)cnn4C)cc3)nc12
- pIC50 [1]: 5.34

SMILES: COc1ccc2ccc(CNc3ccc(-c4c(-c5ccncc5)cnn4C)cc3)nc2c1
- pIC50 [1]: 5.29

SMILES: COc1ccc2nc(CNc3ccc(-c4c(-c5ccncc5)cnn4C)cc3)ccc2c1
- pIC50 [1]: 5.37

SMILES: COc1ccc2nc(CSc3ccc(-c4c(-c5ccncc5)cnn4C)cc3)ccc2c1
- pIC50 [1]: 6.21

SMILES: COc1cc(CNc2ccc(-c3nn(C)cc3-c3ccncc3)cc2)nc2ccccc12
- pIC50 [1]: 4.86

SMILES: COc1cccc2ccc(CSc3ccc(-c4c(-c5ccncc5)cnn4C)cc3)nc12
- pIC50 [1]: 5.52

SMILES: COc1cc2ccccc2nc1COc1ccc(-c2c(-c3ccncc3)cnn2C)cc1
- pIC50 [2]: 3.70
- pIC50 [3]: 4.50
- pIC50 [4]: 4.77
- pIC50 [1]: 9.62
- pIC50 [5]: 4.73

SMILES: COc1ccc2ccc(COc3ccc(-c4c(-c5ccncc5)cnn4C)cc3)nc2c1
- pIC50 [1]: 7.02

SMILES: COc1ccc2ccc(CSc3ccc(-c4nn(C)cc4-c4ccncc4)cc3)nc2c1
- pIC50 [1]: 6.40

SMILES: COc1cc(COc2ccc(-c3nn(C)cc3-c3ccncc3)cc2)nc2ccccc12
- pIC50 [2]: 5.59
- pIC50 [3]: 5.75
- pIC50 [4]: 5.41
- pIC50 [1]: 9.55
- pIC50 [5]: 4.56

SMILES: COc1cccc2ccc(COc3ccc(-c4nn(C)cc4-c4ccncc4)cc3)nc12
- pIC50 [1]: 7.38

SMILES: COc1ccc2ccc(CSc3ccc(-c4c(-c5ccncc5)cnn4C)cc3)nc2c1
- pIC50 [1]: 6.20

SMILES: COc1ccc2nc(CNc3ccc(-c4nn(C)cc4-c4ccncc4)cc3)ccc2c1
- pIC50 [1]: 5.12

SMILES: COc1ccc2nc(CSc3ccc(-c4nn(C)cc4-c4ccncc4)cc3)ccc2c1
- pIC50 [1]: 6.38

SMILES: COc1ccc2nc(COc3ccc(-c4nn(C)cc4-c4ccncc4)cc3)ccc2c1
- pIC50 [2]: 5.47
- pIC50 [3]: 5.59
- pIC50 [4]: 5.01
- pIC50 [1]: 8.74
- pIC50 [5]: 4.11

SMILES: COc1cccc2ccc(COc3ccc(-c4c(-c5ccncc5)cnn4C)cc3)nc12
- pIC50 [1]: 6.70

SMILES: COc1cc(CSc2ccc(-c3c(-c4ccncc4)cnn3C)cc2)nc2ccccc12
- pIC50 [1]: 5.73

SMILES: COc1cc2ccccc2nc1COc1ccc(-c2nn(C)cc2-c2ccncc2)cc1
- pIC50 [2]: 5.41
- pIC50 [3]: 5.46
- pIC50 [4]: 4.08
- pIC50 [1]: 9.40
- pIC50 [5]: 3.91

SMILES: COc1cccc2nc(COc3ccc(-c4nn(C)cc4-c4ccncc4)cc3)ccc12
- pIC50 [1]: 7.22

SMILES: COc1cc(CSc2ccc(-c3nn(C)cc3-c3ccncc3)cc2)nc2ccccc12
- pIC50 [1]: 6.77

SMILES: COc1cc(COc2ccc(-c3c(-c4ccncc4)cnn3C)cc2)nc2ccccc12
- pIC50 [2]: 5.38
- pIC50 [3]: 5.30
- pIC50 [4]: 5.32
- pIC50 [1]: 9.44
- pIC50 [5]: 4.54

SMILES: COc1cccc2ccc(CSc3ccc(-c4nn(C)cc4-c4ccncc4)cc3)nc12
- pIC50 [1]: 6.20

SMILES: COc1cc(CNc2ccc(-c3c(-c4ccncc4)cnn3C)cc2)nc2ccccc12
- pIC50 [1]: 6.19

SMILES: COc1cccc2ccc(CNc3ccc(-c4nn(C)cc4-c4ccncc4)cc3)nc12
- pIC50 [1]: 4.96

SMILES: COc1ccc2ccc(COc3ccc(-c4nn(C)cc4-c4ccncc4)cc3)nc2c1
- pIC50 [1]: 7.34
